Data from ChEMBL document CHEMBL3259663, “3-Amido-3-aryl-piperidines: A Novel Class of Potent, Selective, and Orally Active GlyT1 Inhibitors” (ACS Med Chem Lett, 2014).
In brackets after ≈: the same amount, converted by molar mass. Activity calls are given as the source filed them. The rule behind the calls is not given here.

Columns and labels:
[1] = Half life in mouse at 7.7 mg/kg, po; type: ADME, organism-based; set-up: dose 7.7 mg/kg, route oral; conditions: in vivo
Summary of the method: (§1)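 Mouse PK after a 7.7 mg/kg oral dose. Brain/plasma ratio taken at 1.5 h. Values are the average of two independent experiments.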

[2] = Ratio of drug level in rat brain after 3 hrs to EC50 for human GlyT1 by [3H]glycine uptake assay
[3] = Clearance in mouse at 1.7 mg/kg, iv; type: ADME, organism-based; set-up: dose 1.7 mg/kg, route intravenous; conditions: in vivo
Summary of the method: (§2)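 Mouse PK, single iv dose of 1.7 mg/kg. Values are the average of two independent experiments.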

[4] = Dissociation constant, pKa of the compound by capillary electrophoresis; type: physicochemical
Summary of the method: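 pKa determined by capillary electrophoresis.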

[5] = Volume of distribution at steady state in mouse at 1.7 mg/kg, iv; type: ADME, organism-based; set-up: dose 1.7 mg/kg, route intravenous; conditions: in vivo, read-out: Vdss; summary of the method: as §2
[6] = Permeability of the compound by PAMPA; type: physicochemical; conditions: read-out: permeability
[7] = target: Cytochrome P450 3A4 (Homo sapiens, UniProt P08684); test: Inhibition of CYP3A4 (unknown origin); type: ADME
Cytochrome P450 3A4, sequence (P08684 whole entry): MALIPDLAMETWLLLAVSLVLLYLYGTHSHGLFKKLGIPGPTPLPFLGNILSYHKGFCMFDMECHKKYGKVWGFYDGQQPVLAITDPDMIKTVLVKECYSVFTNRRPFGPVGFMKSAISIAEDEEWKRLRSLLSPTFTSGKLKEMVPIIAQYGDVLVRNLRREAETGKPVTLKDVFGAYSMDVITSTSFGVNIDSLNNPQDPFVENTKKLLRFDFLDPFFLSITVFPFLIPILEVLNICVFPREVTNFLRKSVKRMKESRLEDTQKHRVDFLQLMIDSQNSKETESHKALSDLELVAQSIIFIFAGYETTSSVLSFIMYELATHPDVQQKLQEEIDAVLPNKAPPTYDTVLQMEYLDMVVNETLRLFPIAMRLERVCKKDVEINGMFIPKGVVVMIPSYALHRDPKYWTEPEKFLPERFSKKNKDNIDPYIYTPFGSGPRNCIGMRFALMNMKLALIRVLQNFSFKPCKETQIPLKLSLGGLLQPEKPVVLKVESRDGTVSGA

[8] = tested on: Striatum; test: Induction of extracellular glycine level in rat striatum at 10 mg/kg, po after 3 hrs relative to basal level; type: functional
Summary of the method: (§3)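 Rat striatal microdialysis after a 10 mg/kg oral dose. Extracellular glycine measured as fold over basal levels, with sampling stopped at 3 h. Plasma and brain exposures determined at 3 h post-dose. n = 6.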

[9] = Fraction unbound in mouse at 7.7 mg/kg, po; type: ADME, organism-based; set-up: dose 7.7 mg/kg, route oral; conditions: in vivo, read-out: PPB; summary of the method: as §1
[10] = target: T1, Sodium- and chloride-dependent glycine transporter 2 (Homo sapiens, UniProt Q9Y345); test: Inhibition of human GlyT2 expressed in cells assessed as [3H]glycine uptake; type: cell-based
T1 sequence (Q9Y345 whole entry): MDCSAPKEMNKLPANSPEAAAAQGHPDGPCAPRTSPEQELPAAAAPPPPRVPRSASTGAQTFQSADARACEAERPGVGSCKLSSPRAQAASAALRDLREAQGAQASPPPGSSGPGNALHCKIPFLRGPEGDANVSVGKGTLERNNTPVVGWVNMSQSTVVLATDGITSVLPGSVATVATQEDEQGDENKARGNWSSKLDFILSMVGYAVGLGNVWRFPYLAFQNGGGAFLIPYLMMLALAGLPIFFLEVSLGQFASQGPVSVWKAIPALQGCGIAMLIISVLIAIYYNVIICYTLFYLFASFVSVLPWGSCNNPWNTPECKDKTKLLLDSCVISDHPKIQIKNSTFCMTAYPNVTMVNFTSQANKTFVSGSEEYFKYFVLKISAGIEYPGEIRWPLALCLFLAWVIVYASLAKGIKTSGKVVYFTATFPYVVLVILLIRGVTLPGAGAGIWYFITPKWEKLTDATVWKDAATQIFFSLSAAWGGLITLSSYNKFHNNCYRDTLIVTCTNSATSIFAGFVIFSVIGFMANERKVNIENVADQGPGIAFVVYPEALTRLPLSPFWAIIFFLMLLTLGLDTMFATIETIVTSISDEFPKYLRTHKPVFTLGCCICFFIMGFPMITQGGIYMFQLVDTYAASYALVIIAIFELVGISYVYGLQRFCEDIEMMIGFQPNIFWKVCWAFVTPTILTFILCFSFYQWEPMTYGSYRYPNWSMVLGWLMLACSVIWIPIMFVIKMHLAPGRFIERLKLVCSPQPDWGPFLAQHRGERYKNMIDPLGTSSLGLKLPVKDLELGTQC

[11] = target: Cytochrome P450 2D6 (Homo sapiens, UniProt P10635); test: Inhibition of CYP2D6 (unknown origin); type: ADME
Cytochrome P450 2D6, sequence (P10635 whole entry): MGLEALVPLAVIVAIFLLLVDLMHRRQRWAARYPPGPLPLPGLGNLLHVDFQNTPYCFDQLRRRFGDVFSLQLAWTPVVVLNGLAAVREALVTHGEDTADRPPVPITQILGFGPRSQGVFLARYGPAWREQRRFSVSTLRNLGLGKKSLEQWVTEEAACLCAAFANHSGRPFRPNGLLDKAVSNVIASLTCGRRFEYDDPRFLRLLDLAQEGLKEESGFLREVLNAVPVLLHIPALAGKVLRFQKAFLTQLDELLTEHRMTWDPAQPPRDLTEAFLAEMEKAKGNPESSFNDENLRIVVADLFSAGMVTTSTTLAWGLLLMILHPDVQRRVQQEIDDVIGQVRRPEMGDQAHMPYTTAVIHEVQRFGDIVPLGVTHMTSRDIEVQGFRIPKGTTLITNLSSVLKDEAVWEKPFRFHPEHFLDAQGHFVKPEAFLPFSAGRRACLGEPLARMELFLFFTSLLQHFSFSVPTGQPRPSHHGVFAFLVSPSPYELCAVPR

[12] = target: Cytochrome P450 2C9 (Homo sapiens, UniProt P11712); test: Inhibition of CYP2C9 (unknown origin); type: ADME
Cytochrome P450 2C9, sequence (P11712 whole entry): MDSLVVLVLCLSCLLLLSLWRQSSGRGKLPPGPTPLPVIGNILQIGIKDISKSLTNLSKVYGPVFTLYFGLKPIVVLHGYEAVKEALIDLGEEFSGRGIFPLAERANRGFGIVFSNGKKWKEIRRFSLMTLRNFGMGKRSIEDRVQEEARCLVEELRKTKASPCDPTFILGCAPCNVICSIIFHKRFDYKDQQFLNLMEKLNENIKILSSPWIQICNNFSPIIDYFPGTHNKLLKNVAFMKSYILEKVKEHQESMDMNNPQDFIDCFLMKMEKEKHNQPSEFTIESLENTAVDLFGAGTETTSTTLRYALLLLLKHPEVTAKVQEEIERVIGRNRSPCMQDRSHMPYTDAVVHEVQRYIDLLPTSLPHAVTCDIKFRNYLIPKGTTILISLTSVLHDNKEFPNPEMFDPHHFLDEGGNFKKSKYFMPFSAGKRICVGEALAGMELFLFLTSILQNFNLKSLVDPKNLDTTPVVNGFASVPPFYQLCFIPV

[13] = tested on: Mus musculus; test: Inhibition of L687414-induced hyperlocomotion in po dosed mouse assessed horizontal activity at 8 ng/ml plasma concentration; type: functional, organism-based
[14] = target: T2, Sodium- and chloride-dependent glycine transporter 1 (Homo sapiens, UniProt P48067); test: Inhibition of human GlyT1 expressed in cells assessed as [3H]glycine uptake; type: cell-based
T2 sequence (P48067 whole entry): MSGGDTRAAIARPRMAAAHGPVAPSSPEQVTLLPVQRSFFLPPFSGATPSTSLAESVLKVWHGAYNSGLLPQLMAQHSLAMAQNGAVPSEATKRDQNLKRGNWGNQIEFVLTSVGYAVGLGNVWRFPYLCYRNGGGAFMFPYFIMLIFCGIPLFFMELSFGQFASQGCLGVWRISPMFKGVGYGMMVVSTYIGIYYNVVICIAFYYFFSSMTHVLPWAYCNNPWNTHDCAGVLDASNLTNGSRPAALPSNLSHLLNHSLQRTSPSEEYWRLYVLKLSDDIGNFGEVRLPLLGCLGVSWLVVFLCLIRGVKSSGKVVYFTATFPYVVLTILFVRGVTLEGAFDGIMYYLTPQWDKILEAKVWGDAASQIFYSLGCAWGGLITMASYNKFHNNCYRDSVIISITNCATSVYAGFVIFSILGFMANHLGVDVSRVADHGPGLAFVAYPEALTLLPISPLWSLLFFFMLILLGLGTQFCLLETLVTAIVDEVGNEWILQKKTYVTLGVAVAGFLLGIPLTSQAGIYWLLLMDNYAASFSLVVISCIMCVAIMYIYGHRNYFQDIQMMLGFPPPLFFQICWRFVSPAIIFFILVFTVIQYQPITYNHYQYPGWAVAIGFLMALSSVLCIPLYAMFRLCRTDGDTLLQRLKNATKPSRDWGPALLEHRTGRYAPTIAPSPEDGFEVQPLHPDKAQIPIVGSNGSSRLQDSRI
Summary of the method: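 [³H]-glycine uptake inhibition in cells transfected with human GlyT1. EC₅₀ values are the average of at least two independent experiments.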

[15] = tested on: Brain; test: Effect on brain glycine level in rat striatum at 10 mg/kg, po; type: functional; summary of the method: as §3
[16] = tested on: MDR1 (P-gp); test: Efflux ratio of permeability in pig LLC-PK1 cells expressing human MDR1; type: ADME, cell-based, Sus scrofa
Summary of the method: (§4)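 Efflux ratio measured in LLC-PK1 cells stably expressing human MDR1 or mouse MDR1A.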

[17] = Octanol-phosphate buffer partition coefficient, log D of the compound at pH 7.4; type: physicochemical
Summary of the method: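 Distribution coefficient measured between 1-octanol and phosphate buffer at pH 7.4.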

[18] = Intrinsic clearance in mouse liver microsomes; type: ADME; conditions: read-out: CLH
[19] = tested on: Striatum; test: Maximal induction of extracellular glycine level in rat striatum at 10 mg/kg, po relative to basal level; type: functional; summary of the method: as §3
[20] = Genotoxicity in micronucleus (unknown origin) by MNT test
[21] = tested on: MDR1A (P-gp); test: Efflux ratio of permeability in pig LLC-PK1 cells expressing mouse MDR1A; type: ADME, cell-based, Sus scrofa; summary of the method: as §4
[22] = Ratio of drug level from brain to plasma rat at 10 mg/kg, po; type: ADME, organism-based; set-up: dose 10 mg/kg, route oral; conditions: brain and plasma, read-out: BPR; summary of the method: as §3
[23] = Solubility of the compound at pH 6.5 by lyophilization solubility assay; type: physicochemical; conditions: buffer
Summary of the method: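 Lyophilization solubility assay. DMSO solution of compound is lyophilized, dissolved in 0.05 M phosphate buffer pH 6.5, stirred 1 h, then shaken 2 h.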

[24] = Oral bioavailability in mouse at 7.7 mg/kg; type: ADME, organism-based; conditions: in vivo; summary of the method: as §1
[25] = target: hERG (KCNH2) (Homo sapiens, UniProt Q12809); test: Inhibition of human ERG channel by Patch clamp assay
hERG (KCNH2), sequence (Q12809 whole entry): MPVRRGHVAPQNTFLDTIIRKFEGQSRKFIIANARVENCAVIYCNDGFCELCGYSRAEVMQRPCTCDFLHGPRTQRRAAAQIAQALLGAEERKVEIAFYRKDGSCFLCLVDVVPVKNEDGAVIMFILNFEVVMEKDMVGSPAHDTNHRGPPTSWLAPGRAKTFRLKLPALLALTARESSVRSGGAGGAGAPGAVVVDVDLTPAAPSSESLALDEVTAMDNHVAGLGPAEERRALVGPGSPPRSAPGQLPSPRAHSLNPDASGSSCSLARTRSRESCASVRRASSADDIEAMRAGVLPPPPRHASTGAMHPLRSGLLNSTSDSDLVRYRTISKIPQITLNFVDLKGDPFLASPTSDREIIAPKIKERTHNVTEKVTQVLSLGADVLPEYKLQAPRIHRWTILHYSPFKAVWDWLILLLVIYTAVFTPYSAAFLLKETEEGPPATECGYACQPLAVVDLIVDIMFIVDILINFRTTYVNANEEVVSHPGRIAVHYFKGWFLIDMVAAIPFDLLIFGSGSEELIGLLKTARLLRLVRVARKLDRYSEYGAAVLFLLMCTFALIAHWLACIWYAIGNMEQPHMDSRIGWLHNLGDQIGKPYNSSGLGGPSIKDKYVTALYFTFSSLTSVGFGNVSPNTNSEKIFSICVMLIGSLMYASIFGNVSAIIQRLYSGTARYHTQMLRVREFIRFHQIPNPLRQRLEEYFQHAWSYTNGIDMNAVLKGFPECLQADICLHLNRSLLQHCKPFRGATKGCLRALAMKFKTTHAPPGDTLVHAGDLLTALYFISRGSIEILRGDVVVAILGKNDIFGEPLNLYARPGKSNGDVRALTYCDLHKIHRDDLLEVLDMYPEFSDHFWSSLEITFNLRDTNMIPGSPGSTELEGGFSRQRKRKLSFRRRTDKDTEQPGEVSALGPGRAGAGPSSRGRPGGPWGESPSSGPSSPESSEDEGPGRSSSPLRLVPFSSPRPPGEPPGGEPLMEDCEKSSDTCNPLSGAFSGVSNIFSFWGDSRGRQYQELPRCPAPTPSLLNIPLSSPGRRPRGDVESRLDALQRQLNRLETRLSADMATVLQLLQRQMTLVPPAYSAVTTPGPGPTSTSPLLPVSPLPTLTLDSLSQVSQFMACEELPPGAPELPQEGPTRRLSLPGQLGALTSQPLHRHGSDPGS

COc1cc(C(F)(F)F)cc(SC)c1C(=O)N[C@@]1(c2ccccc2)CCCN(C)C1
half-life [1]: 4.2 h
Ratio [2]: 13
clearance [3]: 54 mL/min/kg
pKa [4]: 7.72
Vd [5]: 8 L/kg
Papp [6]: 7.4 ×10⁻⁶ cm/s
IC50 [7]: > 50 µM
fold change (FC) [8]: 1.5
fraction unbound [9]: 0.017
EC50 [10]: 15 µM
IC50 [11]: 16 µM
IC50 [12]: > 50 µM
inhibition [13]: Active
EC50 [14]: 0.01 µM
Activity [15]: 60 ng/mL
efflux ratio [16]: 0.9
logD [17]: 3.12
microsomal CLint [18]: 54 µL/min/mg
fold change (FC) [19]: 1.7
Activity [20]: Non-toxic
efflux ratio [21]: 1.5
Kp [22]: 0.08
solubility [23]: 147 µg/mL (≈ 335 µM)
bioavailability [24]: 100%
IC20 [25]: 5.4 µM
